Active and inactive are the calls of the source. The calls are words filed in the database; no cut-off is given here.
Assays:
HT-29 = assay: Growth inhibition of human HT-29 cells after 72 hrs by MTT assay; assay type: functional
Method in brief: (§1)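 Cells kept in DMEM with 10% FBS, glutamine, penicillin/streptomycin at 37 °C, 5% CO2; plated in duplicate at 2500–4000 cells/well, dosed 24 h later during log growth. After 72 h drug exposure, MTT read at 540 nm. […] Assays in triplicate, standard error reported.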

U-87MG ATCC = assay: (§2) Growth inhibition of human U87 cells after 72 hrs by MTT assay; assay type: functional; method in brief: as §1
MCF7 = assay: Growth inhibition of human MCF7 cells after 72 hrs by MTT assay; assay type: functional; method in brief: as §1
A2780 = assay: Growth inhibition of human A2780 cells after 72 hrs by MTT assay; assay type: functional; method in brief: as §1
NCI-H460 = assay: (§3) Growth inhibition of human H460 cells after 72 hrs by MTT assay; assay type: functional; method in brief: as §1
A-431 = assay: Growth inhibition of human A431 cells after 72 hrs by MTT assay; assay type: functional; method in brief: as §1
DU-145 = assay: Growth inhibition of human DU145 cells after 72 hrs by MTT assay; assay type: functional; method in brief: as §1
BE(2)-C = assay: (§4) Growth inhibition of human BE(2)-C cells after 72 hrs by MTT assay; assay type: functional; method in brief: as §1
SJ-G2 = assay: (§5) Growth inhibition of human SJ-G2 cells after 72 hrs by MTT assay; assay type: functional; method in brief: as §1
MIA = assay: (§6) Growth inhibition of human MIA cells after 72 hrs by MTT assay; assay type: functional; method in brief: as §1
SMA = assay: (§7) Growth inhibition of mouse SMA cells after 72 hrs by MTT assay; assay type: functional; method in brief: as §1
[1] = as §2; assay type: functional, U-87MG ATCC; conditions: U-87 MG; method in brief: as §1
[2] = as §3; assay type: functional; conditions: NCI-H460, 72 h; method in brief: as §1
[3] = as §4; assay type: functional; method in brief: as §1
[4] = as §5; assay type: functional; conditions: SJ-G2, 72 h; method in brief: as §1
[5] = as §6; assay type: functional; method in brief: as §1
[6] = as §7; assay type: functional; method in brief: as §1
P338 = assay: Growth inhibition of mouse […] cells; assay type: functional, cell-based

SMILES | growth inhibition (GI) (HT-29) | growth inhibition (GI) (U-87MG ATCC) | growth inhibition (GI) (MCF7) | growth inhibition (GI) (A2780) | growth inhibition (GI) (NCI-H460) | growth inhibition (GI) (A-431) | growth inhibition (GI) (DU-145) | growth inhibition (GI) (BE(2)-C) | growth inhibition (GI) (SJ-G2) | growth inhibition (GI) (MIA) | growth inhibition (GI) (SMA) | other results
CCCCCCc1cc2c(C)cc3c(c2oc1=O)C(=O)c1c(OC(C)C)cccc1C3=O | Active | Active | Active | Active | Active | Active | Active | Active | Active | Active |  | 
Cc1cc2c(c3oc(=O)c(-c4ccccc4)cc13)C(=O)c1c(OC(C)C)cccc1C2=O | Active | Active | Active | Active | Active | Active | Active | Active | Active | Active | Active | 
CCCc1cc2c(C)cc3c(c2oc1=O)C(=O)c1c(OC(C)C)cccc1C3=O | Active | Active | Active | Active | Active | Active | Active | Active | Active | Active | Active | 
CCCCCCc1cc2c(C)cc3c(c2oc1=O)C(=O)c1c(O)cccc1C3=O | Active | Active | Active | Active | Active | Active | Active | Active | Active | Active | Active | 
CCC(C)(OCc1ccccc1)c1cc2c(C)cc3c(c2oc1=O)C(=O)c1c(OC(C)C)cccc1C3=O (stereo not given) | Active | Active | Active | Active | Active | Active | Active | Active | Active | Active | Active | 
Cc1cc2c(c3oc(=O)c(CCCC#N)cc13)C(=O)c1c(OC(C)C)cccc1C2=O | Active | Active | Active | Active | Active | Active | Active | Active | Active | Active | Active | 
CCCc1cc2c(C)cc3c(c2o1)C(=O)c1c(OC(C)C)cccc1C3=O | Active | Active | Active | Active | Active | Active | Active | Active | Active | Active | Active | 
Cc1cc2c(c3oc(C4(C)CO4)cc(=O)c13)C(=O)c1c(O)cccc1C2=O (racemic) |  |  |  |  |  |  |  |  |  |  |  | GI50 (HT-29; HT-29, 72 h): 2000 nM; GI50 [1]: 990 nM; GI50 (MCF7; MCF7, 72 h): 1300 nM; GI50 (A2780; A2780, 72 h): 290 nM; GI50 [2]: 2100 nM; GI50 (A-431; A-431, 72 h): 950 nM; GI50 (DU-145; DU-145, 72 h): 840 nM; GI50 [3]: 170 nM; GI50 [4]: 800 nM; GI50 [5]: 900 nM; GI50 [6]: 160 nM; IC50 (P338): 1 nM
CCCCc1cc2c(C)cc3c(c2oc1=O)C(=O)c1c(OC(C)C)cccc1C3=O | Active | Active | Active | Active | Active | Active | Active | Active | Active | Active | Active | 
CCCCCCc1cc2c(C)cc3c(c2o1)C(=O)c1c(OC(C)C)cccc1C3=O | Active | Active | Active | Active | Active | Active | Active | Active | Active | Active | Active | 
CCCCCCc1cc(=O)c2c(C)cc3c(c2o1)C(=O)c1c(O)cccc1C3=O | Active | Active | Active | Active | Active | Active | Active | Active | Active | Active |  | 
